Source: ChEMBL document CHEMBL5653631, “A Potent and Selective ULK1 Inhibitor Suppresses Autophagy and Sensitizes Cancer Cells to Nutrient Stress” (iScience, 2018)
Active and inactive are the calls of the source. The rule behind the calls is not given here.

Tests used:
[1] = target: Ribosomal protein S6 kinase alpha-4 (Homo sapiens) (UniProt O75676); test: Inhibition of human recombinant MSK2 at 500 nM related to control ULK1
[2] = target: Rho-associated protein kinase 2 (Homo sapiens) (UniProt O75116); test: Inhibition of human recombinant ROCK2 at 500 nM related to control ULK1
[3] = target: Ephrin type-A receptor 5 (Homo sapiens) (UniProt P54756); test: Inhibition of human recombinant EphA5 at 15 nM related to control ULK1
Chain of Ephrin type-A receptor 5 (Homo sapiens) (P54756 whole entry): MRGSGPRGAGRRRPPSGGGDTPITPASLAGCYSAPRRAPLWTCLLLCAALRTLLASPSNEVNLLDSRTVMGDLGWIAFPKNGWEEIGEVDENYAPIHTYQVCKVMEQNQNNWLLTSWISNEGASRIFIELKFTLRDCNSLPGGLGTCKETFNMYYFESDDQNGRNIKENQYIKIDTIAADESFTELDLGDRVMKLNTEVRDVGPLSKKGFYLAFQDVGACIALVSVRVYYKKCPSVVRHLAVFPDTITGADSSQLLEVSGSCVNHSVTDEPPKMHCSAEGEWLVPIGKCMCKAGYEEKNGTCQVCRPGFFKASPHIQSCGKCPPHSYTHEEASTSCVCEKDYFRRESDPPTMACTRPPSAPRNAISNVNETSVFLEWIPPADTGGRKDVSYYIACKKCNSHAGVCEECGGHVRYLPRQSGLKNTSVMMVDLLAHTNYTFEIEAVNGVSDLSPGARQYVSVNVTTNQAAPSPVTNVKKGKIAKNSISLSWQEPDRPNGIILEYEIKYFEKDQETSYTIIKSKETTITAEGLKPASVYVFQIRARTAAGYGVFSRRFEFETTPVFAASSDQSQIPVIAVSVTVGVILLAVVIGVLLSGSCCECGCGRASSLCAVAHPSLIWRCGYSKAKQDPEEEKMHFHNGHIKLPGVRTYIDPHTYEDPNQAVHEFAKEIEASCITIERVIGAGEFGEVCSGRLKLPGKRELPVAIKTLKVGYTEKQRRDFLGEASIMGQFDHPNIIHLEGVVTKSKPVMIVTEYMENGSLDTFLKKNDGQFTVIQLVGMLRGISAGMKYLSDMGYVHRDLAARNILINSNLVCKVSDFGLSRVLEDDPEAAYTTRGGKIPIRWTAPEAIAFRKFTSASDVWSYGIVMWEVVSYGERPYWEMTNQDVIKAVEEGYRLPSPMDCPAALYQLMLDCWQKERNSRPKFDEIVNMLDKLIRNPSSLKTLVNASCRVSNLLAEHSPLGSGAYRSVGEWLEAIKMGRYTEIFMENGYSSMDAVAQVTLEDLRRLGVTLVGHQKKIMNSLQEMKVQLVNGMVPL

[4] = target: ALK tyrosine kinase receptor (Homo sapiens) (UniProt Q9UM73); test: Inhibition of human recombinant ALK at 15 nM in presence of ATP by radiometric assay relative to control
Chain of ALK tyrosine kinase receptor (Homo sapiens) (Q9UM73 19-1620 limits assumed): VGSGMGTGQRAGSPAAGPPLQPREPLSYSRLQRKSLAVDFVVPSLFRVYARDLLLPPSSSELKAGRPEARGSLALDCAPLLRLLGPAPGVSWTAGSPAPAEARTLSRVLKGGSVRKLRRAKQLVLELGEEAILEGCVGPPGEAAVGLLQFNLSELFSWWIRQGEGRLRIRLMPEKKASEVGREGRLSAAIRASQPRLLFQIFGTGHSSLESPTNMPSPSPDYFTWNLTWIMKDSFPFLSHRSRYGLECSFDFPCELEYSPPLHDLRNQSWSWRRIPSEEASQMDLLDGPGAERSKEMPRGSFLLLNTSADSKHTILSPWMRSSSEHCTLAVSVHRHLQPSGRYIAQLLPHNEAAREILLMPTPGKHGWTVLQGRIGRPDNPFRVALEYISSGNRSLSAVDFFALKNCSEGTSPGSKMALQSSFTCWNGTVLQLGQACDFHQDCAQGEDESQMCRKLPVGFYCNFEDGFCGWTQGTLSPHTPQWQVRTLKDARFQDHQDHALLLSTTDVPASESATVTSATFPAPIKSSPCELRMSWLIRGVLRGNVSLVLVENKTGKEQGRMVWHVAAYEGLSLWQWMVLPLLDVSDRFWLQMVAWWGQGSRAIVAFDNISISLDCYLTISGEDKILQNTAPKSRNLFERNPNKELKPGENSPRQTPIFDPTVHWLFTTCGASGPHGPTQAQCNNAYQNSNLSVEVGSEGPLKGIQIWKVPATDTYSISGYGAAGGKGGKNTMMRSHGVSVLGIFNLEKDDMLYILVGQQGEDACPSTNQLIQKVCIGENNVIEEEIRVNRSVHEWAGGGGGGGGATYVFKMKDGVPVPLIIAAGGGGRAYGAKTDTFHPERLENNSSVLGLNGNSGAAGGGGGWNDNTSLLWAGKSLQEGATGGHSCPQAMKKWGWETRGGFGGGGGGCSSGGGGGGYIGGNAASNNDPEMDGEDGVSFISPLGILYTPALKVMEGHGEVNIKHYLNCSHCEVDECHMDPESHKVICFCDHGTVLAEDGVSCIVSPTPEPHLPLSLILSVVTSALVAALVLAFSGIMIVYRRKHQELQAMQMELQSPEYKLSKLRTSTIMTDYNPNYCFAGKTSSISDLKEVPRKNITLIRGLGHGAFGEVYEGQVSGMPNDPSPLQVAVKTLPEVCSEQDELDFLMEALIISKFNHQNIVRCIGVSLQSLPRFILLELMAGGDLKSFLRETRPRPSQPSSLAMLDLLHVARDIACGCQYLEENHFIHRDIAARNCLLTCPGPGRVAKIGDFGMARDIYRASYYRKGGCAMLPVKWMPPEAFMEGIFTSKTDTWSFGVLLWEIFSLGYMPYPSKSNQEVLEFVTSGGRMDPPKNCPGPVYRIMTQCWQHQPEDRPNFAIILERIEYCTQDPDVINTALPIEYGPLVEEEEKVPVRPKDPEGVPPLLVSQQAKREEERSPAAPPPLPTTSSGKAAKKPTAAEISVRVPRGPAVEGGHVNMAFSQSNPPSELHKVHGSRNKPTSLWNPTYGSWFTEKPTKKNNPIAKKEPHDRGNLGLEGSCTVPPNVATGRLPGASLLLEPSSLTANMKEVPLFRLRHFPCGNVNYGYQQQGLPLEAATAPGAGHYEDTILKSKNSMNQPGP
Outline: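 Panel of 327 recombinant human kinases in radiometric activity assays, each screened in duplicate at a single inhibitor concentration; percent activity remaining relative to vehicle control, percent inhibition taken as 100 minus activity remaining.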

[5] = target: Mitogen-activated protein kinase 1 (Homo sapiens) (UniProt P28482); test: Inhibition of human recombinant Erk2 at 15 nM related to control ULK1
Chain of Mitogen-activated protein kinase 1 (Homo sapiens) (P28482 whole entry): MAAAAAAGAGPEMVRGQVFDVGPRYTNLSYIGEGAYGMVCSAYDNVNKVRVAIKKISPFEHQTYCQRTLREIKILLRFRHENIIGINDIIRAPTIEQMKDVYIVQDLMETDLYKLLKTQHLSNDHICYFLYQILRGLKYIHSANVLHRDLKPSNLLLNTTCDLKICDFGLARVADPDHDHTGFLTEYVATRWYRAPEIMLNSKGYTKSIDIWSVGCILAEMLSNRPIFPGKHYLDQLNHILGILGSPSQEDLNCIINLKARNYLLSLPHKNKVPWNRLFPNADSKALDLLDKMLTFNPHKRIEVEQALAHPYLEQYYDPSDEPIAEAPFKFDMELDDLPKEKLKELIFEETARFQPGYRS

[6] = target: T1, Ephrin type-B receptor 4 (Homo sapiens) (UniProt P54760); test: Inhibition of human recombinant EphB4 at 15 nM related to control ULK1
T1 sequence (whole entry): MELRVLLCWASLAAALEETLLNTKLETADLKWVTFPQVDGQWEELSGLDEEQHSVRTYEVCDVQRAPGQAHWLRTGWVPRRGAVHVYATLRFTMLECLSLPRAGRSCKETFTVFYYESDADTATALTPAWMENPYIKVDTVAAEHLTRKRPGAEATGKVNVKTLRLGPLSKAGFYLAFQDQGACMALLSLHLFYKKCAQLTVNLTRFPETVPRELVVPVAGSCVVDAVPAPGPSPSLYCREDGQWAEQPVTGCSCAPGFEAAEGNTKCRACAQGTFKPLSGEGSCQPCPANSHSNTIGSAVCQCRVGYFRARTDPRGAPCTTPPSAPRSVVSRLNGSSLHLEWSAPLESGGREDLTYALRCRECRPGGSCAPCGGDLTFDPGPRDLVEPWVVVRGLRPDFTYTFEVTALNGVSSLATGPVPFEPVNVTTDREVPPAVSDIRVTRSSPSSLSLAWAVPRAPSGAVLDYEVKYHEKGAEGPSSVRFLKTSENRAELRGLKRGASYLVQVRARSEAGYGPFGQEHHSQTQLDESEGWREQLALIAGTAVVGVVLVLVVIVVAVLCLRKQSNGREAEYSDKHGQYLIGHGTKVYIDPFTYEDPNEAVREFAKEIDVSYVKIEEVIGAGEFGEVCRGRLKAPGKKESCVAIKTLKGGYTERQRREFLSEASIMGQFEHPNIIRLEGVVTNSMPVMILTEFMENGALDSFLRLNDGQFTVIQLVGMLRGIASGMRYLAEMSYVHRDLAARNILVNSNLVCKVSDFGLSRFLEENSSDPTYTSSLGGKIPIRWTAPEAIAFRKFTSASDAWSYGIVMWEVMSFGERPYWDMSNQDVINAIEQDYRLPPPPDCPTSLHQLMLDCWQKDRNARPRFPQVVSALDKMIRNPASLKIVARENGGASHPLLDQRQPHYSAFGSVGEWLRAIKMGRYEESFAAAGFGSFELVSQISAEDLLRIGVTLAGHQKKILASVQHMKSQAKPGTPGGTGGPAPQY

[7] = target: G protein-coupled receptor kinase 6 (Homo sapiens) (UniProt P43250); test: Inhibition of human recombinant GPRK6 at 15 nM related to control ULK1
[8] = target: Tyrosine-protein kinase FRK (Homo sapiens) (UniProt P42685); test: Inhibition of human recombinant FRK at 15 nM in presence of ATP by radiometric assay relative to control
Chain of Tyrosine-protein kinase FRK (Homo sapiens) (P42685 whole entry): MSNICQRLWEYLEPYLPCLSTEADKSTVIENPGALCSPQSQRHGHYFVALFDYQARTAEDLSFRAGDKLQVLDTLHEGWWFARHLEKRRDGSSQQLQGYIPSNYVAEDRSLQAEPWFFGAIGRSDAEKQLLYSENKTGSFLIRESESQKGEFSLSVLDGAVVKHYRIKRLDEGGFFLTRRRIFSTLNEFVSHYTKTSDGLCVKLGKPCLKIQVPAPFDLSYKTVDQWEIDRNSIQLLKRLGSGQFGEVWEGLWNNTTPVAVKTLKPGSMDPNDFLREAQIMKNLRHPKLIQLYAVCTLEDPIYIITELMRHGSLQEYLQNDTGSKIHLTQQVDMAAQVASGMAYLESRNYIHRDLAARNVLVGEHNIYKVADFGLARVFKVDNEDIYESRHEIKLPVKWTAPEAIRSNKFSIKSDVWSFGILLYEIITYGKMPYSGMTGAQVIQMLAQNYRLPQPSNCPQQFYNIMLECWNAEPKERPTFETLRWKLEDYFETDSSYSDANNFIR

[9] = target: Dual specificity protein kinase CLK4 (Homo sapiens) (UniProt Q9HAZ1); test: Inhibition of human recombinant CLK4 at 40 nM related to control ULK1
Chain of Dual specificity protein kinase CLK4 (Homo sapiens) (Q9HAZ1 whole entry, looked up): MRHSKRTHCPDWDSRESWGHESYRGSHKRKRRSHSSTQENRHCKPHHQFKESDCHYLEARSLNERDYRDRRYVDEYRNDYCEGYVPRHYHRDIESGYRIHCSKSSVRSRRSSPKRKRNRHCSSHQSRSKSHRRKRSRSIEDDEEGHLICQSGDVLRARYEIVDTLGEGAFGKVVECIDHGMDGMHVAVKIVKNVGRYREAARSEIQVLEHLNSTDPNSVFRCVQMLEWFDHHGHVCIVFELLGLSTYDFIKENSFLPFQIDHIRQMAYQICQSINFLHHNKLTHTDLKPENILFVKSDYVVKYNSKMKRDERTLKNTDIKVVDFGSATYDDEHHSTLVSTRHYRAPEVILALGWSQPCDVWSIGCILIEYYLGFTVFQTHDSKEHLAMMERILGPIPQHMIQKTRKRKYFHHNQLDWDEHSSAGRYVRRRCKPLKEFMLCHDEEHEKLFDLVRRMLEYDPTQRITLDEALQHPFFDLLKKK

U2OS = test: Inhibition of autophagy in human U2OS cells expressing […] assessed as DFCP1-positive puncta formation at 5 uM incubated for 2.5 hrs in presence of […] by Fluorescent microscopy based analysis; type: functional, cell-based
Outline: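 U2OS cells stably expressing EGFP-DFCP1 treated 2.5 hr with vehicle or 100 nM AZD8055, with or without 5 μM inhibitor; imaged live by fluorescence microscopy; DFCP1-positive objects per cell counted in 20–25 cells per condition; mean ± SEM, two-tailed unpaired t test.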

[10] = target: T2, Mitogen-activated protein kinase kinase kinase 3 (Homo sapiens) (UniProt Q99759); test: Inhibition of human recombinant MAP3K3 at 40 nM in presence of ATP by radiometric assay relative to control
T2 sequence (whole entry): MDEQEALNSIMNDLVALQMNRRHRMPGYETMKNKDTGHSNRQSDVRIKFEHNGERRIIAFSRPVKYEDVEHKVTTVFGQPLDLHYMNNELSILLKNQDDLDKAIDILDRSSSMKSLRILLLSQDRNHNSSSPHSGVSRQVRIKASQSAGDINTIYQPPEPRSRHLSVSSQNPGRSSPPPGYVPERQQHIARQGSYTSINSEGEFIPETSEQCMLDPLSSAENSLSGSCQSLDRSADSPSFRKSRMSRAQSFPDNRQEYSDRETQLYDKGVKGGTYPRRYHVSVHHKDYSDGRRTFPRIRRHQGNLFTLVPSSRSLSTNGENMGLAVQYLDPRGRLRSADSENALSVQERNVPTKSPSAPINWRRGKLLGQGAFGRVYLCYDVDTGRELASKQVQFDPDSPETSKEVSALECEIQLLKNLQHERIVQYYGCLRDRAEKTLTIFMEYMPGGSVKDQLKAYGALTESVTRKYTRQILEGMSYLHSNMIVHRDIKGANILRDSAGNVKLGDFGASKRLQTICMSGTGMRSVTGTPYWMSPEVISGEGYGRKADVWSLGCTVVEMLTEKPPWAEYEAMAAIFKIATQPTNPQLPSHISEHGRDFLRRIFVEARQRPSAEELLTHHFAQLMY

Homo sapiens = organism: Homo sapiens; test: Inhibition of human recombinant ABL at 40 nM related to control ULK1
Outline: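 Radiometric activity assays in a panel of 327 human recombinant kinases, each run in duplicate at one inhibitor concentration. Activity remaining is expressed as percent of vehicle control, and percent inhibition is calculated as 100% minus percent activity remaining.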

[11] = target: SAFB-like transcription modulator (Homo sapiens) (UniProt Q9NWH9); test: Inhibition of human recombinant MET at 40 nM related to control ULK1

Chain of Ribosomal protein S6 kinase alpha-4 (Homo sapiens) (O75676 whole entry, looked up): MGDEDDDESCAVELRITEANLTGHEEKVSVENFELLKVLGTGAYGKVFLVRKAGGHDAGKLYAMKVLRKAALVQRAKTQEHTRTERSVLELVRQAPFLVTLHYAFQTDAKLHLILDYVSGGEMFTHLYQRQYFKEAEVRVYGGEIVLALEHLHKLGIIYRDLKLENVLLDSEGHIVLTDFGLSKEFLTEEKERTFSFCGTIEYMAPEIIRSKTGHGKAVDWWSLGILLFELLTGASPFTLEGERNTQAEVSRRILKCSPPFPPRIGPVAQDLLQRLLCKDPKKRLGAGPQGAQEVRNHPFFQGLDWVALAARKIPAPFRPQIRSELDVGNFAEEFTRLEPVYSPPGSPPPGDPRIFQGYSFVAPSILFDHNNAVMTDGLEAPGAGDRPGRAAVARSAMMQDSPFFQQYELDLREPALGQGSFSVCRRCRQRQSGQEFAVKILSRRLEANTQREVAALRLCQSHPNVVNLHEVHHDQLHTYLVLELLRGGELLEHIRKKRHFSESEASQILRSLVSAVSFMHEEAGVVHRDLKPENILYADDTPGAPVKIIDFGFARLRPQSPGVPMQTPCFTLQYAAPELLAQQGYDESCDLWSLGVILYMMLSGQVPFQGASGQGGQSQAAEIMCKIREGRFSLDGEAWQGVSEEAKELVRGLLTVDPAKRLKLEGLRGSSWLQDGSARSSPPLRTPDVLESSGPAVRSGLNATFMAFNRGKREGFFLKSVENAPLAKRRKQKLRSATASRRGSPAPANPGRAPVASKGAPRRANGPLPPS

With CNC(=O)c1ccccc1Oc1nc(Nc2cc(OC)c(OC)c(OC)c2)ncc1Br the fold change (FC) [1] was 0 and the fold change (FC) [2] was 0.

With CC(C)[C@H](NC(=O)c1cc(-c2cnn3cc(-c4ccc(OCCN5CCCCC5)cc4)cnc23)cs1)C(F)(F)F the fold change (FC) [3] was 0, the inhibition [4] was 0% and the fold change (FC) [5] was 0. For the same compound, the fold change (FC) [6] was 0.03, the fold change (FC) [7] was 0 and the inhibition [8] was 13%.

With O=C(N[C@@H](C1CC1)C(F)(F)F)c1cc(-c2cnn3cc(-c4ccc(F)cc4)cnc23)cs1 the fold change (FC) [9] was 0.71, the inhibition (U2OS) was “Active” and the inhibition [10] was 0%. The fold change (FC) (Homo sapiens) was 0.16 and the fold change (FC) [11] was 0.22.
